Data reported in paper PMC4899269 (Structure (London, England : 1993), 2016).
Where no end group is shown, it is not given here.

Legend:
JAK1 FERM–SH2 = experiment: Co-purification and size exclusion chromatography of JAK1/receptor complexes; format: binding, human; settings: large scale co-expression, Ni-IMAC, TEV cleavage, SDS-PAGE
Procedure, shortened: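 His-JAK1 FERM–SH2 (G35–K559) co-expressed in insect cells with one of two GST-tagged partners, co-infected at 1:1 viral ratio: GST-IFNLR1 (K250–T299), or a chimera of IFNLR residues K250–R260 fused to IL-10RA K264–K303. Lysates purified by Ni-IMAC then SEC. Complex fractions TEV-cleaved and put through a second SEC round.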

JAK1 FERM–SH2 I240F = JAK1 FERM–SH2 I240F (human, UniProt P23458 35-559, Ile240 to phenylalanine); experiment: BLI
Chain of JAK1 FERM–SH2 I240F (P23458 35-559 I240F): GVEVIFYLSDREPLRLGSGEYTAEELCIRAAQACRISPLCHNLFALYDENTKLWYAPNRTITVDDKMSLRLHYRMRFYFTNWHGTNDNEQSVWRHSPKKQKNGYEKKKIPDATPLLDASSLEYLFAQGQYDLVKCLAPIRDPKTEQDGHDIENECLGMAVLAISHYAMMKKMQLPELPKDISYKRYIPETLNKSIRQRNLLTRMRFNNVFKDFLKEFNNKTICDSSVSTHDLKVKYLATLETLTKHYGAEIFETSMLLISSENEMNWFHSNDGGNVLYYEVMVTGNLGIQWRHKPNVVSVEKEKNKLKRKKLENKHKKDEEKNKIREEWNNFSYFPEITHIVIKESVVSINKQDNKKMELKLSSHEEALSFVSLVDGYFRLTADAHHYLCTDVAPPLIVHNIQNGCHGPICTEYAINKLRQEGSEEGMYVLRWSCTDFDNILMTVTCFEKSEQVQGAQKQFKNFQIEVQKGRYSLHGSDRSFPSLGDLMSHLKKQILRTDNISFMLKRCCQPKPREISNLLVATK

JAK1 FERM–SH2 I240L = JAK1 FERM–SH2 I240L (human, UniProt P23458 35-559, Ile240 to leucine); experiment: BLI
Chain of JAK1 FERM–SH2 I240L (P23458 35-559 I240L): as the sequence (P23458 35-559 I240F) above, with F206L counted along it

[1] = biological target: human JAK1 FERM–SH2 (as used in BioLayer Interferometry) (human, UniProt P23458 35-559); experiment: BLI
Chain of human JAK1 FERM–SH2 (as used in BioLayer Interferometry) (P23458 35-559): as the sequence (P23458 35-559 I240F) above, with F206I counted along it

[2] = biological target: human JAK1 FERM–SH2 (residues 35–559), His tag released with TEV (human, UniProt P23458 35-559); experiment: SEC-MALS
Chain of human JAK1 FERM–SH2 (residues 35–559), His tag released with TEV (P23458 35-559): as the sequence (P23458 35-559 I240F) above, with F206I counted along it

Row | Molecule | complex formation with JAK1 on purification / SEC (in words) (JAK1 FERM–SH2) | koff [1] [s⁻¹] | kon [1] [M⁻¹ s⁻¹] | other results
1 | IL10RA: GST-tagged human receptor cytoplasmic fragment with putative box1 and box2 motifs ({GST}-QLYVRRRKKLPSVLLFKKPSPFIFISQRPSPETQDTIHPLDEEAFLK) | formed a stable complex with JAK1 |  |  | 
2 | KTLMGNPWFQRAKMPRALDFS (peptide, UniProt Q8IU57 250-270, looked up, also: biotin, position not given here) [biotinylated IFNLR1 box1 peptide (residues 250–270)] |  | 0.089 | 72500 | binding result (JAK1 FERM–SH2 I240F): binds; binding result (JAK1 FERM–SH2 I240L): binds
3 | KTLMGNPWFQRAKMPRALDFSGHTHPVATFQPSRPESVNDLFLCPQKELT (peptide, UniProt Q8IU57 250-299, looked up, also: biotin, position not given here) [biotinylated IFNLR1 box1/box2 peptide (residues 250–299)] |  | 0.00355 | 50400 | 
4 | KTLMGNPWFQRAKMPRALDFSGHTHPVATFQPSRPESVND (peptide, UniProt Q8IU57 250-289, looked up, also: biotin, position not given here) [biotinylated IFNLR1 box1Δbox2 peptide (residues 250–289)] |  | 0.0544 | 34600 | 
5 | KTLMGNPWFQRAKMPRALDFSGHTHPVATFQPSRPESVNDLFLCPQKELT (peptide, UniProt Q8IU57 250-299, looked up) [IFNLR1 box1/box2 peptide (residues 250–299), GST released with TEV] |  |  |  | stoichiometry N [2]: 1

Further lines, with some results ahead:

Row | complex formation with JAK1 on purification / SEC (in words) (JAK1 FERM–SH2) | koff [1] [s⁻¹] | kon [1] [M⁻¹ s⁻¹] | Molecule | other results
6 | form a stable complex with JAK1 |  |  | peptide containing IFNLR1 box1 and box2: GST-tagged IFNLR1 box1/box2 fragment (residues 250–299), co-expressed with JAK1 ({GST}-KTLMGNPWFQRAKMPRALDFSGHTHPVATFQPSRPESVNDLFLCPQKELT) | 
7 | did not co-purify with JAK1 |  |  | box2 fragment of IFNLR1: GST-tagged fragment of IFNLR1 containing box2 sequences (residues 270–299) ({GST}-SGHTHPVATFQPSRPESVNDLFLCPQKELT) | 
